Laboratory results published in ChEMBL document CHEMBL2390841, “1,1-Difluoroethyl-substituted triazolothienopyrimidines as inhibitors of a human urea transport protein (UT-B): new analogs and binding model” (Bioorg Med Chem Lett, 2013).

Experiments:
Liver microsomes = assay: Metabolic stability in rat liver microsomes assessed as parent compound remaining after 30 mins; format: ADME, Microsome; settings: 0.5 h
Summary of the method: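 Compounds are incubated 30 min with rat liver microsomes plus NADPH, then organic-extracted and analysed by LCMS. Value is percent parent remaining.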

Urea transporter 1 = molecular target: T1, Urea transporter 1 (Mus musculus, UniProt Q8VHL0); assay: Inhibition of UT-B in mouse acetamide-loaded erythrocyte assessed as increase of hypotonic lysis
T1 sequence (Q8VHL0 whole entry): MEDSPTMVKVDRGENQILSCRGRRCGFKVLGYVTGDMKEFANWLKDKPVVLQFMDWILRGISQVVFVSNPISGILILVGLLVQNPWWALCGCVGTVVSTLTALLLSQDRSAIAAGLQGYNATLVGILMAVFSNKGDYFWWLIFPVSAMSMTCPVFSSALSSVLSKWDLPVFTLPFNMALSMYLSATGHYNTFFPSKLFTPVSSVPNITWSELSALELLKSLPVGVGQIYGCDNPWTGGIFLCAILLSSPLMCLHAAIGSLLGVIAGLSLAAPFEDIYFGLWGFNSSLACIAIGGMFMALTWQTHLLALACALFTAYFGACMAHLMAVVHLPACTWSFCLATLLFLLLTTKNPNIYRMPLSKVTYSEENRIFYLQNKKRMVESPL
Summary of the method: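 Erythrocytes preloaded with acetamide are diluted into isosmolar PBS. Hypotonic lysis is read as near-infrared light absorbance; blocking UT-B-mediated acetamide efflux increases lysis. IC50 comes from a fit to a single-site saturation model.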

CC(F)(F)c1ccc(S(=O)(=O)c2nnn3c2nc(NCc2ccsc2)c2sccc23)cc1
Stability (Liver microsomes): 47%
IC50 (Urea transporter 1): 43 nM

CC(F)(F)c1ccc(S(=O)(=O)c2nnn3c2nc(NCc2ccco2)c2sccc23)cc1
Stability (Liver microsomes): 14%
IC50 (Urea transporter 1): 353 nM

Cc1csc(CNc2nc3c(S(=O)(=O)c4ccc(C(C)(F)F)cc4)nnn3c3ccsc23)c1
Stability (Liver microsomes): 22%
IC50 (Urea transporter 1): 38 nM

CC(F)(F)c1ccc(S(=O)(=O)c2nnn3c2nc(NCC2CC2)c2sccc23)cc1
Stability (Liver microsomes): 75%
IC50 (Urea transporter 1): > 800 nM

CC(F)(F)c1ccc(S(=O)(=O)c2nnn3c2nc(NCC2CCC2)c2sccc23)cc1
Stability (Liver microsomes): 24%
IC50 (Urea transporter 1): > 800 nM

CCc1ccc(S(=O)(=O)c2nnn3c2nc(NCc2cccs2)c2sccc23)cc1
Stability (Liver microsomes): < 5%

CC(F)(F)c1ccc(S(=O)(=O)c2nnn3c2nc(NCc2ccccc2)c2sccc23)cc1
Stability (Liver microsomes): 79%
IC50 (Urea transporter 1): > 800 nM
